Experimental data pooled from the literature.
Protocols differ between the studies behind these lines. In brackets after ≈: the same amount, converted by molar mass.

| Structure (SMILES) | organism | assay | test system | setting | quantity | value |
| --- | --- | --- | --- | --- | --- | --- |
| CCCCCCCCCCCCCCCC(=O)C(F)(F)P(=O)(O)O | Bacillus subtilis | microbial growth | ATCC23857 |  | MIC | 200 µg/mL |
| C[C@@H]1[C@H](O)[C@@H](C)/C=C/C=C/C=C/C=C/C=C/C=C/C=C/[C@H](O[C@@H]2O[C@H](C)[C@@H](O)[C@H](N)[C@@H]2O)C[C@@H]2O[C@](O)(C[C@@H](O)C[C@@H](O)[C@H](O)CC[C@@H](O)C[C@@H](O)CC(=O)O[C@H]1C)C[C@H](O)[C@H]2C(=O)O | Cryptococcus neoformans | microbial growth | ATCC90113 |  | MIC | 1.25 µg/mL |
| NC[C@H]1O[C@H](O[C@H]2[C@H](O)[C@@H](O[C@H]3O[C@H](CO)[C@@H](O)[C@H](N)[C@H]3O)[C@H](N)C[C@@H]2N)[C@H](N)C[C@@H]1O | Listeria monocytogenes | microbial growth | ATCC19115 |  | MIC | 4.7 µg/mL |
| O=C(CCCCC1CCCCC1)CP(=O)(O)O | Bacillus subtilis | microbial growth | ATCC23857 |  | MIC | 25 µg/mL |
| Cc1ccccc1C(=O)NN=Cc1ccc(O)c(Br)c1 | Cryptococcus neoformans | microbial killing |  |  | MFC | 4 µg/mL (≈ 12 µM) |
| CC[C@H](C)C[C@H](C)CCCCCCCCC(=O)N[C@H]1C[C@@H](O)[C@@H](NCCN)NC(=O)[C@@H]2[C@@H](O)CCN2C(=O)[C@H]([C@H](O)CCN)NC(=O)[C@H]([C@H](O)[C@@H](O)c2ccc(O)cc2)NC(=O)[C@@H]2C[C@@H](O)CN2C(=O)[C@H]([C@@H](C)O)NC1=O | Nakaseomyces glabratus | microbial growth, broth dilution | MY1381 |  | MIC50 | 0.125 µg/mL |
| CCCCCC/C=C\CCCCCCCCCC(=O)NP(=O)(O)O | Bacillus subtilis | microbial growth | ATCC23857 |  | MIC | 100 µg/mL |
| CCCSc1ccc2nc(NC(=O)OC)[nH]c2c1 | Cryptococcus neoformans | microbial growth, broth dilution |  | 72 h, clinical isolate | IC50 | 1.25 µM |
| CCC[C@H]1CN(c2cccc(OC(F)(F)F)c2)C(=O)CN1Cc1cncn1Cc1ccc(Br)cc1 | Cryptococcus neoformans | microbial growth, broth dilution |  |  | MIC | 3 to 6 µM |
| CCCCCCCCCCCCCCCc1cc(O)cc(O)c1 | Listeria monocytogenes | microbial growth | ATCC19115 |  | IC50 | > 200 µM |
| CCCCCC/C=C\CCCCCCCCCC(=O)CP(=O)(O)O | Bacillus subtilis | microbial growth | ATCC23857 |  | MIC | 25 µg/mL |
| CC(C)CCCCCCCCCCCCCCc1cc(O)cc(O)c1 | Listeria monocytogenes | microbial growth | ATCC19115 |  | IC50 | 20.3 µM |
| CC1(C)S[C@@H]2[C@H](NC(=O)[C@H](N)c3ccccc3)C(=O)N2[C@H]1C(=O)O | Proteus vulgaris | microbial growth, well diffusion | ATCC13315 | 60000 µg/mL | inhibition zone | 25 mm |
| CCOC(=O)c1ccccc1S(=O)(=O)NC(=O)Nc1nc(Cl)cc(OC)n1 | Nakaseomyces glabratus | microbial growth, broth dilution |  | 48 h | MIC50 | 5.6 µM |
| CC(C)C(C)CCCCCCCCCCCc1cc(O)cc(O)c1 (stereo not drawn) | Listeria monocytogenes | microbial growth | ATCC19115 |  | IC50 | 34.2 µM |
